Measured values collected from several papers.
GSR: Glutathione reductase, mitochondrial (GSR, Homo sapiens, UniProt P00390)
Integrin alpha-V/beta-3: Integrin alpha-V/beta-3 (Homo sapiens, UniProt P05106+P06756)
PTPN1: Tyrosine-protein phosphatase non-receptor type 1 (PTPN1, Homo sapiens, UniProt P18031)
Acetylcholinesterase: Acetylcholinesterase (Bos taurus, UniProt P23795)
LDHA: L-lactate dehydrogenase A chain (LDHA, Homo sapiens, UniProt P00338)
MAOA: Amine oxidase [flavin-containing] A (MAOA, Homo sapiens, UniProt P21397)

`c1ccc(CCCN2CCN(CCOC(c3ccccc3)c3ccccc3)CC2)cc1` has an IC50 of > 100 µM (GSR; enzyme activity; inhibitor; absorbance).
`CC[C@H](C)[C@@H]([C@@H](CC(=O)N1CCC[C@H]1[C@H](OC)[C@@H](C)C(=O)N[C@H](C)[C@@H](O)c1ccccc1)OC)N(C)C(=O)[C@@H](NC(=O)[C@H](C(C)C)N(C)C(=O)OCc1ccc(NC(=O)[C@H](C)NC(=O)[C@@H](NC(=O)CCc2cn(CCOCCOCCOCCOCC(=O)NCc3ccc(CN4C(=O)[C@H]5CC(=O)N[C@H](C(=O)O)CC(=O)NCC(=O)N[C@@H](CCCNC(=N)N)C(=O)NC[C@H]4C(=O)N5)cc3)nn2)C(C)C)cc1)C(C)C` has an IC50 of 0.0362 µM (Integrin alpha-V/beta-3; ligand displacement).
With `COc1ccc(N2CCN(C(c3cccs3)C(C)NC(=O)C(=O)NCc3ccco3)CC2)cc1` (centres unmarked) the IC50 was 14.4 µM (PTPN1; enzyme activity; inhibitor; absorbance; pH 7).
The IC50 of `CNC1CC(c2ccc(Cl)c(Cl)c2)c2ccccc21` (centres unmarked) is reported as > 100 µM (GSR; enzyme activity; inhibitor; absorbance).
With `CCC(CC)CSc1ccccc1OC(=O)NC` the IC50 was 5.07 µM (Acetylcholinesterase; enzyme activity; inhibitor; Ellman).
The IC50 of `CC(=O)OC[C@H]1O[C@@H](O[C@H]2[C@H](Oc3cc(O)c4c(=O)cc(-c5ccc(O)c(O)c5)oc4c3)O[C@H](CO)[C@@H](O)[C@@H]2O)[C@H](O)[C@@H](O)[C@@H]1O` is reported as 445 µM (LDHA; enzyme activity; inhibitor; pH 7.4).
With `O=C(Nc1ccc([N+](=O)[O-])cc1[N+](=O)[O-])c1ccc2c(c1)OCO2` the IC50 was 0.289 µM (MAOA; enzyme activity; inhibitor).
For `Cc1ccc2nc(N3C(=O)C(O)=C(C(=O)OC(C)(C)C)C3c3ccc(-c4ccc(Cl)cc4)o3)sc2c1` (centres unmarked), the IC50 was 4.5 µM (UDP-N-acetylglucosamine 1-carboxyvinyltransferase (murA, Escherichia coli K-12, UniProt P0A749); enzyme activity; inhibitor).
With `NC(Cc1ccc(C(=O)[P-](F)(F)(F)(F)F)cc1)C(=O)O` (centres unmarked) the IC50 was 104 µM (PTPN1; enzyme activity; inhibitor).
With `CN(C)CCCN1c2ccccc2Sc2ccccc21` the IC50 was 0.11 µM (Histamine H2 receptor (HRH2, Homo sapiens, UniProt P25021); ligand displacement; radioligand).
For `COc1cc(Nc2ncc(F)c(Nc3ccc4c(n3)NC(=O)C(C)(C)O4)n2)cc(OC)c1OC`, the IC50 was 12.6 µM (Cathepsin S (CTSS, Homo sapiens, UniProt P25774); enzyme activity; inhibitor).
`COc1cc2c3cc1Oc1cc(ccc1O)C[C@@H]1c4c(cc(OC)c(O)c4Oc4ccc(cc4)C[C@@H]3N(C)CC2)CC[N+]1(C)C` gave an IC50 of 54.4 µM (Acetylcholinesterase; enzyme activity; inhibitor; Ellman).
`O=C1C[C@H](c2ccc(O)cc2)Oc2cc(O)ccc21` gave an IC50 of 9.97 µM (MAOA; enzyme activity; inhibitor).
For `Nc1ncnc2c1ncn2[C@@H]1O[C@H](COP(=O)(O)OP(=O)(O)OP(=O)(O)O)[C@@H](O)[C@H]1O`, the IC50 was ~0.015 µM (Nucleotide-binding oligomerization domain-containing protein 1 (NOD1, Homo sapiens, UniProt Q9Y239); ligand displacement; FP).
For `COc1c(O[C@@H]2O[C@H](CO)[C@@H](O)[C@H](O)[C@H]2O)cc2oc(-c3ccc(O)cc3)cc(=O)c2c1O`, the IC50 was 210 µM (LDHA; enzyme activity; inhibitor; pH 7.4).
`CC[C@H](C)[C@@H]([C@@H](CC(=O)N1CCC[C@H]1[C@H](OC)[C@@H](C)C(=O)N[C@H](C)[C@@H](O)c1ccccc1)OC)N(C)C(=O)[C@@H](NC(=O)[C@H](C(C)C)N(C)C(=O)CCc1cn(CCOCCOCCOCCOCC(=O)NCc2ccc(CN3C(=O)[C@H]4CC(=O)N[C@H](C(=O)O)CC(=O)NCC(=O)N[C@@H](CCCNC(=N)N)C(=O)NC[C@H]3C(=O)N4)cc2)nn1)C(C)C` has an IC50 of 0.0145 µM (Integrin alpha-V/beta-3; ligand displacement).
`CNC(=O)Oc1ccccc1OC(C)C` gave an IC50 of 1.83 µM (Acetylcholinesterase; enzyme activity; inhibitor; Ellman).
`C[C@@H]1C/C=C/CCCCC(=O)Cc2cc(O)cc(O)c2C(=O)O1` gave an IC50 of > 10 µM (Mitogen-activated protein kinase kinase kinase 7 (MAP3K7, Homo sapiens, UniProt O43318); enzyme activity; inhibitor; ATP luminescence).
For `C#CCNc1nc(NCCCCC2CCN(Cc3ccccc3)CC2)c(C#N)cc1C#N`, the IC50 was 53.3 µM (MAOA; enzyme activity; inhibitor; fluorescence).
`CNC(=O)Oc1cccc2c1OC(C)(C)C2` gave an IC50 of 0.073 µM (Acetylcholinesterase; enzyme activity; inhibitor; Ellman).
